Molecules are shown by their SMILES. Values after ≈ are worked out from the molar mass of the structure shown.

For assay [1], the system named is Bacillus subtilis. In words: Concentration (IC50) to inhibit the growth of Bacillus subtilis. In kind it is functional, organism-based. In a few lines:
(§1)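 Broth dilution in a defined liquid peptide medium lacking antagonists of small peptide mimetics. Inocula were overnight cultures grown in this medium at 37 °C and diluted to about 4 × 10^6 cfu/mL. Compound was tested as a doubling dilution series, final 0.065–512 μg/mL, incubated overnight at 37 °C. Turbidity was read, and IC50 is the concentration reducing 24-h growth to 50% of control.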

Assay [2] deals with Serratia marcescens. In words: Minimum inhibitory concentration (MIC) to control the growth of Serratia marcescens strain PCM 549. The assay is classed as functional. A digest of the protocol:
(§2)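 Doubling dilutions of compound were made in a defined liquid peptide medium free of peptide-mimetic antagonists, final 0.065–512 μg/mL. The inoculum was an overnight 37 °C culture diluted to about 4 × 10^6 cfu/mL, incubated overnight at 37 °C. Non-turbid samples were subcultured (0.1 mL) onto solid peptide-medium agar and incubated overnight at 37 °C to assign MIC.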

Assay [3] concerns Escherichia coli. In words: Minimum inhibitory concentration (MIC) to control the growth of Escherichia coli strain PCM 2057. The assay is classed as functional. In a few lines: as §2
In assay [4] the test system is Staphylococcus aureus. In words: Minimum inhibitory concentration (MIC) to control the growth of Staphylococcus aureus strain PCM 2054. The assay is classed as functional. A digest of the protocol: as §2
Assay [5] relates to Staphylococcus aureus. Kind of assay: Concentration (IC50) to inhibit the growth of Staphylococcus aureus. The assay is classed as functional, organism-based. A digest of the protocol:
as §1

The subject of assay [6] is Escherichia coli. In words: Concentration (IC50) to inhibit the growth of Escherichia coli. In kind it is functional, organism-based. A digest of the protocol: as §1
Assay [7] concerns Klebsiella aerogenes. In words: Concentration (IC50) to inhibit the growth of Klebsiella aerogenes. The assay is classed as functional, organism-based. A digest of the protocol:
as §1

The test system of assay [8] is Bacillus subtilis. Kind of assay: Minimum inhibitory concentration (MIC) to control the growth of Bacillus subtilis strain PCM 1949. In kind it is functional. A digest of the protocol: as §2
In assay [9] the test system is Klebsiella aerogenes. Kind of assay: Minimum inhibitory concentration (MIC) to control the growth of Klebsiella aerogenes strain PCM 2063. The assay is classed as functional. A digest of the protocol: as §2
The test system of assay [10] is Serratia marcescens. In words: Concentration (IC50) to inhibit the growth of Serratia marcescens. In kind it is functional, organism-based. A digest of the protocol:
as §1

The test system of assay [11] is Enterococcus faecalis. In words: Minimum inhibitory concentration (MIC) to control the growth of Streptococcus faecalis strain PCM 896. In kind it is functional. A digest of the protocol:
as §2

Assay [12] relates to Enterococcus faecalis. In words: Concentration (IC50) to inhibit the growth of Streptococcus faecalis. In kind it is functional, organism-based. In a few lines:
as §1

As for `CC(C)CC(N)C(=O)NC(C1CCCCC1)P(=O)(O)O` (stereo unspecified), the IC50 in [1], in assay [5], in [6], in assay [7], in assay [10] and in assay [12] was above 512 µg/mL each time. For the same molecule, the MIC in assay [2], in [3], in [4], in assay [8], in assay [9] and in assay [11] was above 512 µg/mL throughout.

As to `CC(N)C(=O)NC(C1CC1)P(=O)(O)O` (stereo unspecified), the IC50 in assay [1], in assay [5], in [6], in [7], in [10] and in assay [12] was above 512 µg/mL in each case. The MIC in assay [2], in assay [3], in [4], in assay [8], in [9] and in [11] was above 512 µg/mL in each case.

As for `CC(C)CC(N)C(=O)NC(C(C)(C)C)P(=O)(O)O` (stereo unspecified), the IC50 in [1], in assay [5], in [6], in assay [7], in assay [10] and in assay [12] was above 512 µg/mL in each case. Further, the MIC in assay [2], in assay [3], in [4], in assay [8], in assay [9] and in assay [11] was above 512 µg/mL throughout.

With `CC(=O)OCC(NC(=O)C(C)N)P(=O)(O)O` (stereo unspecified), the IC50 in assay [1] was above 512 µg/mL; in assay [5], 0.065 µg/mL (≈ 0.256 µM); in assay [6], above 512 µg/mL; in assay [7], 96 µg/mL (≈ 378 µM); in [10], above 512 µg/mL; in [12], 512 µg/mL (≈ 2010 µM). For the same molecule, the MIC in assay [2], in [3], in assay [4], in assay [8], in assay [9] and in [11] was above 512 µg/mL each time.

For `CC(C)CC(N)C(=O)N1CCCC1P(=O)(O)O` (stereo unspecified), the IC50 in assay [1] was above 512 µg/mL; in assay [5], 35 µg/mL (≈ 132 µM); in assay [6], 70 µg/mL (≈ 265 µM); in assay [7] it was 154 µg/mL (≈ 583 µM); in [10] it was 83 µg/mL (≈ 314 µM); in [12], 42 µg/mL (≈ 159 µM). Besides, the MIC in [2] is 512 µg/mL (≈ 1940 µM); in [3], 128 µg/mL (≈ 484 µM); in assay [4] it was 64 µg/mL (≈ 242 µM); in assay [8], above 512 µg/mL; in assay [9] it was 256 µg/mL (≈ 969 µM); in [11], above 512 µg/mL.

Consider `CC(=O)OCC(NC(=O)C(N)CC(C)C)P(=O)(O)O` (stereo unspecified), for which the IC50 was 1.4 µg/mL (≈ 4.73 µM) in assay [1]; above 512 µg/mL in [5]; above 512 µg/mL in assay [6]; above 512 µg/mL in [7]; above 512 µg/mL in assay [10]; 0.065 µg/mL (≈ 0.219 µM) in assay [12]. The MIC in assay [2], in assay [3], in assay [4], in assay [8], in [9] and in assay [11] was above 512 µg/mL each time.

With `CC(N)C(=O)N1CCCC1P(=O)(O)O` (stereo unspecified), the IC50 in assay [1], in assay [5], in [6], in [7], in assay [10] and in assay [12] was above 512 µg/mL in each case. The MIC in [2], in assay [3], in assay [4], in [8], in assay [9] and in [11] was above 512 µg/mL in each case.

For `CC(C)CC(N)C(=O)NC(C)P(=O)(O)O` (stereo unspecified), the IC50 in assay [1] came out at 4 µg/mL (≈ 16.8 µM); in assay [5] it was 8 µg/mL (≈ 33.6 µM); in assay [6], 0.09 µg/mL (≈ 0.378 µM); in [7], 1.6 µg/mL (≈ 6.72 µM); in assay [10] it was 0.1 µg/mL (≈ 0.42 µM); in [12], 2 µg/mL (≈ 8.4 µM). Moreover, the MIC in [2] is 0.5 µg/mL (≈ 2.1 µM); in [3], 8 µg/mL (≈ 33.6 µM); in [4], 32 µg/mL (≈ 134 µM); in assay [8], 16 µg/mL (≈ 67.2 µM); in [9], above 512 µg/mL; in [11], above 512 µg/mL.

In the case of `COc1ccc(CC(NC(=O)C(C)N)P(=O)(O)O)cc1OC` (stereo unspecified), the IC50 in [1], in assay [5], in [6], in [7], in assay [10] and in [12] was above 512 µg/mL in each case. In addition, the MIC in [2], in assay [3], in assay [4], in assay [8], in assay [9] and in [11] was above 512 µg/mL in each case.

On to `CC(C)CC(N)C(=O)NC(Cc1ccccc1)P(=O)(O)O` (stereo unspecified), for which the IC50 in assay [1] was 0.065 µg/mL (≈ 0.207 µM); in assay [5], 0.6 µg/mL (≈ 1.91 µM); in [6], above 512 µg/mL; in assay [7], above 512 µg/mL; in assay [10], above 512 µg/mL; in assay [12], above 512 µg/mL. In addition, the MIC in assay [2], in assay [3], in assay [4], in assay [8], in assay [9] and in [11] was above 512 µg/mL in each case.

In the case of `CC(N)C(=O)NC(C1CCCCC1)P(=O)(O)O` (stereo unspecified), the IC50 in assay [1] was above 512 µg/mL; in assay [5], 256 µg/mL (≈ 969 µM); in [6], above 512 µg/mL; in [7], above 512 µg/mL; in assay [10] it was above 512 µg/mL; in assay [12] it was above 512 µg/mL. The MIC in assay [2], in [3], in assay [4], in assay [8], in assay [9] and in [11] was above 512 µg/mL in each case.

For `CC(C)CC(N)C(=O)NC1(P(=O)(O)O)CCCCC1` (stereo unspecified), the IC50 is 5.6 µg/mL (≈ 19.2 µM) in assay [1]; 0.065 µg/mL (≈ 0.222 µM) in assay [5]; above 512 µg/mL in assay [6]; above 512 µg/mL in assay [7]; above 512 µg/mL in assay [10]; above 512 µg/mL in assay [12]. Besides, the MIC in assay [2], in assay [3], in assay [4], in [8], in assay [9] and in [11] was above 512 µg/mL each time.

With `CC(N)C(=O)NC(C1CCCC1)P(=O)(O)O` (stereo unspecified), the IC50 in assay [1] is above 512 µg/mL; in assay [5], 512 µg/mL (≈ 2050 µM); in assay [6], above 512 µg/mL; in assay [7], above 512 µg/mL; in assay [10], above 512 µg/mL; in assay [12] it was 16 µg/mL (≈ 63.9 µM). The MIC in [2], in assay [3], in assay [4], in [8], in assay [9] and in assay [11] was above 512 µg/mL throughout.

`CC(C)CC(N)C(=O)NC(C)(C)P(=O)(O)O` (stereo unspecified): the IC50 in assay [1] came to 45 µg/mL (≈ 178 µM); in assay [5] it was 48 µg/mL (≈ 190 µM); in [6] it was 35 µg/mL (≈ 139 µM); in assay [7], 4.4 µg/mL (≈ 17.4 µM); in assay [10], 384 µg/mL (≈ 1520 µM); in [12], 4.4 µg/mL (≈ 17.4 µM). The MIC in assay [2] is above 512 µg/mL; in assay [3], 64 µg/mL (≈ 254 µM); in assay [4], 256 µg/mL (≈ 1010 µM); in assay [8], 256 µg/mL (≈ 1010 µM); in assay [9], 256 µg/mL (≈ 1010 µM); in assay [11], 8 µg/mL (≈ 31.7 µM).

For `CC(N)C(=O)NC(C(C)(C)C)P(=O)(O)O` (stereo unspecified), the IC50 in assay [1], in assay [5], in [6], in [7], in [10] and in assay [12] was above 512 µg/mL throughout. Also, the MIC in [2], in [3], in assay [4], in [8], in assay [9] and in [11] was above 512 µg/mL throughout.

`CC(C)CC(N)C(=O)NC(CC(C)C)P(=O)(O)O` (stereo unspecified): the IC50 in [1] was 32 µg/mL (≈ 114 µM); in assay [5] it was 104 µg/mL (≈ 371 µM); in assay [6] it was 307 µg/mL (≈ 1100 µM); in assay [7], above 512 µg/mL; in assay [10], 64 µg/mL (≈ 228 µM); in assay [12], above 512 µg/mL. For the same molecule, the minimum inhibitory concentration (MIC) is above 512 µg/mL in [2]; above 512 µg/mL in assay [3]; 512 µg/mL (≈ 1830 µM) in [4]; above 512 µg/mL in assay [8]; above 512 µg/mL in [9]; above 512 µg/mL in assay [11].

For `CC(C)CC(NC(=O)C(C)N)P(=O)(O)O` (stereo unspecified), the IC50 in [1] is 153 µg/mL (≈ 642 µM); in assay [5], 48 µg/mL (≈ 201 µM); in assay [6], above 512 µg/mL; in assay [7], above 512 µg/mL; in assay [10], above 512 µg/mL; in assay [12], 90 µg/mL (≈ 378 µM). In addition, the MIC in assay [2] was above 512 µg/mL; in [3] it was above 512 µg/mL; in assay [4], 256 µg/mL (≈ 1070 µM); in assay [8] it was above 512 µg/mL; in [9], above 512 µg/mL; in assay [11], above 512 µg/mL.

Consider `CC(N)C(=O)NC1(P(=O)(O)O)CCCCC1` (stereo unspecified), for which the IC50 in assay [1], in assay [5], in [6], in assay [7], in assay [10] and in [12] was above 512 µg/mL in each case. The MIC in [2], in [3], in [4], in assay [8], in [9] and in assay [11] was above 512 µg/mL throughout.

As usually defined, the IC50 is the concentration that gives 50% inhibition. Broadly, the MIC is the least concentration at which growth counts as inhibited. The low end stands for greater potency, the high end for weaker potency.

The values above are taken from ChEMBL document CHEMBL1123266, “Antibacterial activity of phosphono dipeptides related to alafosfalin” (J Med Chem, 1986).
